Our source for the Activity and IC50 values is ChEMBL document CHEMBL1137277, “Synthesis of highly substituted dibenzo[b,f]azocines and their evaluation as protein kinase inhibitors” (Bioorg Med Chem Lett, 2006).

Calls of active or inactive are those of the source. No cut-off for these calls is given here.

The target in experiment [1] is T1, cAMP-dependent protein kinase (PKA) (Homo sapiens, UniProt P22694+P17612+P22612). Kind of experiment: Inhibition of PKA-mediated phosphorylation of kemptide at 100 uM. It is filed as protein assay. Summed up:
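PKA (41 µg/ml) with kemptide (10 µM) and compound at 100 µM in 40 mM Tris pH 7.5, 20 mM MgCl2, 0.1 mg/ml BSA; equilibrated 1 h. ATP added (1 µM); after 10 min, remaining ATP read by Kinase-Glo Plus luminescence. DMSO and no-kinase controls; means of two replicates.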

Experiment [2] addresses Protein kinase C (PKC) (Homo sapiens) (UniProt O94806+P41743+P17252+P05129+Q05655+P05771+Q05513+Q02156+P24723+Q15139+Q04759). The experiment can be described thus: Inhibition of PKC-mediated phosphorylation of neurogranin at 100 uM. It is filed as protein assay. In outline: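 PKC (0.33 µg/ml), neurogranin (20 µM), compound 100 µM in 20 mM Tris pH 7.5, 10 mM MgCl2, 0.1 mg/ml BSA, 250 µM EGTA, 400 µM CaCl2 plus lipid activator (phosphatidylserine, […], CaCl2); 1 h equilibration. DMSO and no-kinase controls; duplicate means.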

The target in experiment [3] is T1, cAMP-dependent protein kinase (PKA). The experiment can be described thus: Inhibition of PKA-mediated phosphorylation of kemptide.

With `CCc1cccc2c1CNc1c(cccc1CCc1ccccc1)/C=C\2COc1ccccc1C(=O)OC`, the outcome in experiment [1] and in experiment [2] was inactive.

Regarding `CCc1cccc2c1CNc1c(cccc1CCc1ccccc1)/C=C\2COc1ccccc1F`, the result in experiment [1] and in experiment [2] was inactive.

Turning to `CCc1cccc2c1CNc1c(cccc1CCc1ccccc1)/C=C\2COc1ccc(OC)cc1`, the result in experiment [1] and in experiment [2] was inactive.

For the compound `CCc1cccc2c1CNc1c(cccc1CCc1ccccc1)/C=C\2COc1cccc(C(=O)OC)c1`, the outcome in experiment [1] and in experiment [2] was inactive.

As for `CCc1cccc2c1CNc1c(cccc1CCc1ccccc1)/C=C\2COc1cccc(C(F)(F)F)c1`, the outcome in experiment [1] and in experiment [2] was inactive.

On to `CCc1cccc2c1CNc1c(cccc1CCc1ccccc1)/C=C\2COc1ccccc1[N+](=O)[O-]`, for which the result in experiment [1] and in experiment [2] was inactive.

Regarding `CCc1cccc2c1CNc1c(cccc1CCc1ccccc1)/C=C\2COc1ccccc1Cl`, the outcome in experiment [1] and in experiment [2] was inactive.

Consider `CCc1cccc2c1CNc1c(cccc1CCc1ccccc1)/C=C\2COc1cccc([N+](=O)[O-])c1`, for which the result in experiment [1] and in experiment [2] was inactive.

In the case of `CCc1cccc2c1CNc1c(cccc1CCc1ccccc1)/C=C\2COc1ccccc1`, the result in experiment [1] and in experiment [2] was inactive.

On to `CCc1cccc2c1CNc1c(cccc1CCc1ccccc1)/C=C\2COc1ccccc1C(F)(F)F`, for which the outcome in experiment [1] and in experiment [2] was inactive.

Take `CCc1cccc2c1CNc1c(cccc1CCc1ccccc1)/C=C\2COc1ccc([N+](=O)[O-])cc1`: the outcome in experiment [1] and in experiment [2] was inactive.

Take `CCc1cccc2c1CNc1c(cccc1CCc1ccccc1)/C=C\2COc1cccc(F)c1`: the outcome in experiment [1] and in experiment [2] was inactive.

For the compound `CCc1cccc2c1CNc1c(cccc1CCc1ccccc1)/C=C\2COc1ccc(F)cc1`, the result in experiment [1] and in experiment [2] was inactive.

Consider `CCc1cccc2c1CNc1c(cccc1CCc1ccccc1)/C=C\2COc1ccc(C(=O)OC)cc1`, for which the result in experiment [1] and in experiment [2] was inactive.

On to `CCc1cccc2c1CNc1c(cccc1CCc1ccccc1)/C=C\2COc1ccccc1OC`, for which the result in experiment [1] and in experiment [2] was inactive.

Turning to `CCc1cccc2c1CNc1c(cccc1CCc1ccccc1)/C=C\2COc1ccc(Cl)cc1`, the outcome in experiment [1] and in experiment [2] was inactive.

As to `CCc1cccc2c1CNc1c(cccc1CCc1ccccc1)/C=C\2COc1ccccc1NC(C)=O`, the IC50 (as a rule, the midpoint of a concentration-inhibition curve) in experiment [3] came out at 122 µM. Besides, the result in experiment [2] was inactive.

`CCc1cccc2c1CNc1c(cccc1CCc1ccccc1)/C=C\2COc1cccc(OC)c1`: the result in experiment [1] and in experiment [2] was inactive.

Turning to `CCc1cccc2c1CNc1c(cccc1CCc1ccccc1)/C=C\2COc1cccc(Cl)c1`, the outcome in experiment [1] and in experiment [2] was inactive.
